These results are taken from paper PMC5388221 (Drug Design, Development and Therapy, 2017).

Like-named read-outs stand apart in the source and are kept apart here.

The subject of series [1] is bloodstream trypomastigotes (BTs) of T. cruzi (Y strain). The experiment in a line: Trypanocidal assay against bloodstream trypomastigotes. It is filed as cell-based, Trypanosoma cruzi. The conditions noted are these: for SI (LC50/EC50), BTs: LC50 on cardiac cells at 24 h, BTs 24 h/37°C; for EC50: read-out: EC50 (µM), BTs. In outline:
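Bloodstream trypomastigotes come from Swiss mice at peak parasitemia. They are incubated at 5×10^6/mL in RPMI 1640 plus 10% fetal bovine serum with serial dilutions of test compound (0.001–10.6 µM) for 24 h at 37°C. Motile live parasites are counted by light microscopy in a Neubauer chamber; EC50 is a 50% drop versus untreated. SI = 24 h MTT LC50 on uninfected mouse cardiac cells/EC50.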

Series [2] deals with intracellular amastigotes of T. cruzi (Y strain). Put plainly: Effect against intracellular parasites in infected cardiac cell cultures. Format: cell-based, Trypanosoma cruzi. The conditions noted are these: for SI (LC50/EC50), intracellular amastigotes: LC50 on cardiac cells at 48 h, 48 h/37°C. In outline: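 T. cruzi Y strain infects primary embryonic Swiss mouse cardiac cells (parasite:host 10:1, 24 h), which are then washed. Cells are exposed to test compound (0.043–3.5 µM) for 48 h at 37°C in 5% CO2, then Bouin-fixed and Giemsa-stained. Infective index is % infected cells × mean parasites per infected cell; EC50 is 50% index reduction versus untreated. SI = 48 h MTT LC50 (uninfected cells)/EC50.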

Series [3] shares this test system. The conditions noted are these: read-out: EC50, infection of T. cruzi-infected CCs; after 48 h of treatment; cited from earlier work.
The conditions of series [4]: fast plasmatic clearance profile; cited from earlier work.

On to “2,5-Bis[2-(2,2,2-trifluoroethoxy)-4-(2-pyridylimino)aminophenyl]furan [DB1959]”, for which the “SI (LC50/EC50), BTs” value in series [1] worked out at 45. Besides, the EC50 in series [1] (24 h/37°C, Y strain) was found to be 0.078 ± 0.01 µM. In addition, the “SI (LC50/EC50), intracellular amastigotes” value in series [2] worked out at 1.6.
With “2,5-Bis[2-isobutoxy-4-(2-pyridylimino) aminophenyl]furan hydrochloride [DB1890B]”, the “SI (LC50/EC50), BTs” value in series [1] was found to be 760. The concentration for a half-maximal effect (EC50) in series [1] (24 h/37°C, Y strain) was 0.014 ± 0.007 µM; in series [3], 900 nM. Besides, the “SI (LC50/EC50), intracellular amastigotes” value in series [2] is given as 9.7.
Turning to “2,5-Bis[2-isopropoxy-4-(2-pyridylimino) aminophenyl]thiophene [DB1957]”, the “SI (LC50/EC50), BTs” value in series [1] is reported as 17. For the same compound, the EC50 in series [1] (24 h/37°C, Y strain) was 0.068 ± 0.0014 µM. Further, in series [2], the “SI (LC50/EC50), intracellular amastigotes” value came out at 6.
For `O=C(Cn1ccnc1[N+](=O)[O-])NCc1ccccc1` [Bz, benznidazole, reference compound], the “SI (LC50/EC50), BTs” value in series [1] was >77. For the same compound, the EC50 was 12.9 ± 1.93 µM in series [1] (Trypanosoma cruzi, 24 h) and 3.7 ± 1.72 µM in series [2] (Trypanosoma cruzi, 48 h, read-out: EC50 (µM), intracellular amastigotes). For the same compound, in series [2], the “SI (LC50/EC50), intracellular amastigotes” value is >360.
As to `CC(C)Oc1cc(NC(=N)c2ccccn2)ccc1-c1ccc(-c2ccc(NC(=N)c3ccccn3)cc2OC(C)C)s1` [DB1867, reference compound], the EC50 in series [3] was 58 nM.
For `CC1CS(=O)(=O)CCN1/N=C/c1ccc([N+](=O)[O-])o1` (stereo not shown) [nifurtimox], in series [4], the Half-life was 3 h.

As usually defined, the EC50 is the concentration at which the effect is half-maximal.
